Laboratory results reported in ChEMBL document CHEMBL2062400, “RCAI-84, 91, and 105-108, ureido and thioureido analogs of KRN7000: their synthesis and bioactivity for mouse lymphocytes to produce Th1-biased cytokines” (Bioorg Med Chem, 2012).
Activity calls are given as the source filed them. The rule behind the calls is not given here.

Legend:
[1] = tested on: Mus musculus; test: Immunostimulatory activity in C57BL/6J mouse assessed as increase in IFNgamma level at 2 ug, iv upto 24 hrs by ELISA; format: functional, organism-based
Procedure, shortened: (§1)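 Mice were 8-week C57BL/6J kept under SPF conditions. Glycolipid was dissolved in DMSO (1.0 mg/mL, 80 °C, 30 min), diluted to 200 µg/mL in PBS with 0.5% Tween20, then to 10 µg/mL in PBS. A 200 µL dose (2 µg/mouse) was given iv. Retro-orbital plasma was taken at 3–60 h. IFN-γ was read by ELISA and IL-4 by CBA. Data are mean ± SD of 3 mice, repeated 3 times.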

[2] = tested on: Mus musculus; test: Immunostimulatory activity in C57BL/6J mouse assessed as increase in IL12p70 level at 2 ug, iv from 3 to 12 hrs by cytometric bead array method relative to KRN7000; format: functional, organism-based
Procedure, shortened: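 Eight-week SPF C57BL/6J mice received 2 µg glycolipid iv (200 µL of 10 µg/mL in PBS, from a DMSO stock diluted in PBS/0.5% Tween20). Plasma was collected from the retro-orbital plexus with heparinized capillaries at 3, 6, 12, 24, 36, 48 and 60 h. IL-12p70 was quantified by cytometric bead array.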

[3] = tested on: Mus musculus; test: Immunostimulatory activity in C57BL/6J mouse assessed as increase in IL4 level at 2 ug, iv by cytometric bead array method; format: functional, organism-based; procedure, shortened: as §1
[4] = tested on: Mus musculus; test: Immunostimulatory activity in C57BL/6J mouse assessed as IL4 level at 5 ug, ip at 2 hrs by sandwich ELISA relative to KRN7000; format: functional
[5] = tested on: Mus musculus; test: Immunostimulatory activity in C57BL/6J mouse assessed as IFNgamma level at 5 ug, ip at 16 hrs by sandwich ELISA relative to KRN7000; format: functional
[6] = tested on: Mus musculus; test: Immunostimulatory activity in C57BL/6J mouse assessed as IL4 level at 2 ug, iv by cytometric bead array method relative to KRN7000; format: functional
[7] = tested on: Mus musculus; test: Immunostimulatory activity in C57BL/6J mouse assessed as IFNgamma level at 2 ug, iv upto 24 hrs by ELISA relative to KRN7000; format: functional

Structure (SMILES) | Activity [1] | Activity [3] | also measured
CCCCCCCCCCCCCCCCCCCCCCCCNC(=O)N[C@@H](CO[C@H]1O[C@H](COC)[C@H](O)[C@H](O)[C@H]1O)[C@H](O)[C@H](O)CCCCCCCCCCCCCC | Active |  | Activity [2]: Active
CCCCCCCCCCCCCCCCNC(=S)N[C@@H](CO[C@H]1O[C@H](CO)[C@H](O)[C@H](O)[C@H]1O)[C@H](O)[C@H](O)CCCCCCCCCCCCCC | inactive | inactive | 
CCCCCCCCCCCCCCCCNC(=O)N[C@@H](CO[C@H]1O[C@H](CO)[C@H](O)[C@H](O)[C@H]1O)[C@H](O)[C@H](O)CCCCCCCCCCCCCC | Active | Active | 
CCCCCCCCCCCCCCCCCCCCCCCCC(F)(F)C(=O)N[C@@H](CO[C@H]1O[C@H](CO)[C@H](O)[C@H](O)[C@H]1O)[C@H](O)[C@H](O)CCCCCCCCCCCCCC |  |  | Activity [4]: 100%; Activity [5]: 50%
CCCCCCCCCCCCCCCCCC(=O)N[C@@H](CO[C@H]1O[C@H](CO)[C@H](O)[C@H](O)[C@H]1O)[C@H](O)[C@H](O)CCCCCCCCCCCCCC |  |  | Activity [6]: 40%; Activity [7]: 10%
CCCCCCCCCCCCCCCCCCCCCCCCCC(=O)N[C@@H](CO[C@H]1C[C@H](COC)[C@H](O)[C@H](O)[C@H]1O)[C@H](O)[C@H](O)CCCCCCCCCCCCCC | Active |  | 
CCCCCCCCCCCCCCCCCCCCCCCCCC(=O)N[C@@H](CC[C@H]1O[C@H](CO)[C@H](O)[C@H](O)[C@H]1O)[C@H](O)[C@H](O)CCCCCCCCCCCCCC | Active |  | 
CCCCCCCCCCCCCCCCCCCCCCCCCC(=O)N[C@@H](CO[C@H]1C[C@H](CO)[C@H](O)[C@H](O)[C@H]1O)[C@H](O)[C@H](O)CCCCCCCCCCCCCC | Active |  | 
CCCCCCCCCCCCCC[C@@H](O)[C@@H](O)[C@H](CO[C@H]1O[C@H](CO)[C@H](O)[C@H](O)[C@H]1O)NC(=O)CCCCCc1ccccc1 | inactive |  | 
CCCCCCCCCCCCCCCCCCCCCCCCCC(=O)N[C@@H](CO[C@H]1O[C@H](CO)[C@H](O)[C@H](O)[C@H]1O)[C@H](O)[C@H](O)CCCCCCCCCCCCCC |  | Active | 
CCCCCCCCCCCCCCCCCCCCCCCCCC(=O)N[C@@H](CS[C@H]1O[C@H](CO)[C@H](O)[C@H](O)[C@H]1O)[C@H](O)[C@H](O)CCCCCCCCCCCCCC | inactive |  | 
CCCCCCCCCCCCCCCCCCCCCCCCNC(=O)N[C@@H](CO[C@H]1O[C@H](CO)[C@H](O)[C@H](O)[C@H]1O)[C@H](O)[C@H](O)CCCCCCCCCCCCCC | Active |  | Activity [2]: Active
CCCCCCCCCCCCCC[C@@H](O)[C@@H](O)[C@H](CO[C@H]1O[C@H](CO)[C@H](O)[C@H](O)[C@H]1O)NC(=O)NCCCCCCCC | Active | Active | 
CCCCCCCCCCCCCC[C@@H](O)[C@@H](O)[C@H](CO[C@H]1O[C@H](CO)[C@H](O)[C@H](O)[C@H]1O)NC(=O)NCCCCCc1ccccc1 | inactive | inactive | 
